This is a sample that favours compounds with a hit; in the whole collection about 3.8% have one here.
KCNK9 inh: blocks the human KCNK9 two-pore domain potassium channel; Q9NPC2; HEK293 KCNK9, FluxOR thallium flux fluorescence; stronger effect = lower value; B-score at 10 µM; hit rate 1.2% among 310,000;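 active means ratio B-score over 3 SD below the library mean, with starting fluorescence within 5 SD of its mean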;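 further: negative B-score means less thallium flux so channel inhibition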
Kir21 inh: blocks the mouse Kir2.1 inward-rectifier potassium channel; P35561; HEK293-Kir2.1, FluxOR thallium flux fluorescence; stronger effect = lower value; B-score at 10 µM; hit rate 0.85% among 310,000;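 active means fluorescence ratio B-score at or below minus 3 SD of library scores, with starting-brightness B-score within 2 SD, cut at about -4.2 in these data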;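 further: channel flux triggered by added potassium and thallium sulfate stimulus; B-score of peak minus minimum fluorescence over baseline after thallium stimulus; more negative B-score means stronger Kir2.1 block with less thallium influx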
KCNQ1 inh: inhibitors of human KCNQ1 potassium channel; CHO-K1 KCNQ1, FluxOR thallium flux fluorescence; stronger effect = higher value; B-score at 10 µM; hit rate 1.3% among 310,000; AID 2642;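 active means compounds whose thallium flux B-score, printed positive for inhibition, exceeds three library SD while starting fluorescence stays within three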;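 further: channel opened by potassium depolarization with thallium stimulus after 20 min compound exposure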
Target sequence (P51787 whole entry, looked up): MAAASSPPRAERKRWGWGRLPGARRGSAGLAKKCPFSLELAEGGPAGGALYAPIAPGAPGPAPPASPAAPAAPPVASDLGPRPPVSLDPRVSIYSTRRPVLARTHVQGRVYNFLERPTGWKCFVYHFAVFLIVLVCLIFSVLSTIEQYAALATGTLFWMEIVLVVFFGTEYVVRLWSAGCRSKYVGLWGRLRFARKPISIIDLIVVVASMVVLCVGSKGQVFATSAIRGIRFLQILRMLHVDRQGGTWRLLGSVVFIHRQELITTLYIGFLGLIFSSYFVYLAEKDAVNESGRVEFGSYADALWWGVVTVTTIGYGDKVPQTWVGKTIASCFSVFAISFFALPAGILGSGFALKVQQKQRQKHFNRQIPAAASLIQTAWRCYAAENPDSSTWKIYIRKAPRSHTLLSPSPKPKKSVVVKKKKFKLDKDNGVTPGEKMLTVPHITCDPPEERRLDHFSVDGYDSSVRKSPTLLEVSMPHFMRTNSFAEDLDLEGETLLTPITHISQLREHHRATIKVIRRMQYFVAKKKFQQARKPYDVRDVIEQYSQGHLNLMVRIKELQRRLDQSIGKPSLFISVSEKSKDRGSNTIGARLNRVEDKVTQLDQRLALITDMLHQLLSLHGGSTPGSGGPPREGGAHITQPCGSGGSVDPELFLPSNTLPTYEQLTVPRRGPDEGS
KCNQ1 pot: potentiates or activates the human KCNQ1 potassium channel; P51787; CHO-K1 KCNQ1, thallium flux FluxOR fluorescence; stronger effect = higher value; B-score at 10 µM; hit rate 0.35% among 310,000;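 active means fluorescence ratio B-score, a plate-corrected score, at least three library SD, with initial intensity B-score within 5 SD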
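Schedule – 37 °C overnight plating, 90-min dark dye load, 20-min compound pretreatment · System – stable KCNQ1 CHO-K1 line · Probe or stimulus – thallium- and potassium-containing depolarizing buffer · Measured by – kinetic FluxOR fluorescence, 10 s baseline plus 110 s post-stimulus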
hERG rescue: compounds protecting human hERG from proarrhythmic drug block. CHO-hERG, FluxOR thallium flux, dofetilide IC70 present. activation (rescue from dofetilide block), less the hit threshold, % at 10 µM. hit rate 0.51% among 310,000. AID 1511;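 active means activation above the mean of controls blocked by dofetilide plus 5 SD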;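 further: thallium influx through hERG after potassium depolarization seen as dye fluorescence rise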
KCNK3 inh: human KCNK3 channel inhibition, primary screen | O14649 | CHO-KCNK3 thallium flux, FluxOR fluorescence; stronger effect = lower value | B-score at 10 µM | hit rate 0.84% among 340,000 | AID 602410;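 active means B-score under library mean minus 4 SD, starting fluorescence ratio at most library mean plus 5 SD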;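 further: more negative B-score means stronger inhibition of thallium flux through KCNK3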
Each line names hits and unclear results; the compound was inactive in the other large screens.

O=C(CNCCC1=CCCCC1)Nc1ccc(N2CCCCCC2)cc1	Kir21 inh -5.6
CC(C)(C)NC(=O)CN(C(=O)CNS(=O)(=O)c1ccc(Cl)cc1)c1ccc2c(c1)OCCO2	none
N#Cc1cc([N+](=O)[O-])c(-n2nnc3ccccc32)c([N+](=O)[O-])c1	KCNQ1 inh 8
O=C(O)CCCN1C(=O)/C(=C/c2cn(-c3ccccc3)nc2-c2cccs2)SC1=S	none
COc1ccc(C#Cc2ccc3c(c2)c(=O)c2ccccc2n3C)cc1	KCNK9 inh -7.4
CN(CC1COc2ccccc2O1)C(=O)CSc1ncccn1 (stereo not drawn)	none (no result: KCNK9 inh, Kir21 inh, KCNQ1 inh, KCNQ1 pot, hERG rescue)
CCOc1ccc(NC(=S)NC2CC3CCC(C2)N3Cc2ccco2)cc1 (stereo not drawn)	KCNK9 inh -7.18
COc1ccccc1NC(=O)CN1CCC(n2nnc3cc(F)ccc32)CC1	none
Cc1cc(-c2ccc(S(=O)(=O)N3CCN(c4cccc(C)c4C)CC3)s2)on1	none
COc1ccc(CCNC(=O)C(C)c2ccc([N+](=O)[O-])cc2)cc1 (stereo not drawn)	Kir21 inh -4.5
Cc1occc1C(=O)/C(C#N)=C/c1ccc(O)c(Br)c1	KCNQ1 inh 11
Cc1c(/C=N/Nc2nc3ccccc3[nH]2)c2ccccc2n1C	KCNQ1 inh 7
COc1ccc(Nc2nc(-c3cccs3)nc3ccccc23)cc1S(=O)(=O)N1CCOCC1	KCNK3 inh -11.3
CCN1C(=O)/C(=C2\SC(=S)N(NC(=O)c3ccccc3O)C2=O)c2ccccc21	KCNQ1 inh 10
COc1ccc(CC(=O)Nc2ccc(N(C)C)c3ccccc23)cc1	none
Cc1ccc(NC(=O)c2ccccc2NS(=O)(=O)c2ccc(Cl)s2)cc1S(=O)(=O)N1CCOCC1	KCNQ1 inh 6
COc1ccccc1C(=O)NC(C)c1ccc(-n2ccnc2)cc1 (stereo not drawn)	none
O=P(c1ccccc1)(c1ccccc1)c1nc(-c2ccc(Cl)cc2)oc1N1CCOCC1	none
COc1ccc(N2C(=O)c3cccc4c(N(C)CCO)ccc(c34)C2=O)cc1	KCNQ1 inh 7
O=C(CCSCc1ccccc1F)NCc1cccs1	none
COC(=O)C1CN(Cc2ccccc2)C(=O)C1=O (stereo not drawn)	none (no result: KCNK9 inh, Kir21 inh, KCNQ1 inh, KCNQ1 pot, hERG rescue)
COc1ccc(-c2cc(C(=O)OCC(=O)c3ccc(C)c([N+](=O)[O-])c3)c3ccccc3n2)cc1	none
C=CCn1c(=S)[nH]c2ccccc2c1=O	none (no result: KCNK9 inh, Kir21 inh, KCNQ1 inh, KCNQ1 pot, hERG rescue)
CC(C)(CO)NC(=S)NCc1ccco1	none
CCOC(=O)C1CCCN(C(=O)C(C)Oc2ccc(Cl)cc2Cl)C1 (stereo not drawn)	Kir21 inh -4.7
O=C(c1ccco1)N1CCN(c2nc(C3CC3)nc3c2nnn3Cc2ccccc2Cl)CC1	KCNQ1 inh 6
O=C(COc1ccc(S(=O)(=O)N2CCc3ccccc32)cc1Cl)NCc1ccccn1	Kir21 inh -5.19
Cc1cc(C)n(C(C[N+](=O)[O-])c2ccc(Cl)cc2)n1 (stereo not drawn)	Kir21 inh -5.2
Cc1cccc(NC(=O)CSc2nccn2Cc2ccco2)c1C	none
c1ccc(Nc2scc(-c3ccccc3)[n+]2Cc2ccco2)cc1	none
CCOC(=O)C1CCCN(C2=C(NS(=O)(=O)c3ccc(Br)cc3)C(=O)c3ccccc3C2=O)C1 (stereo not drawn)	none
CCOC(=O)Cc1csc(NC(=O)COc2ccccc2OCC)n1	none
CCOC(=O)Nc1ccc2c(c1)N(C(=O)CN)c1ccccc1CC2	none
CCOC(=O)C1(CCc2ccccc2)CCN(Cc2ccc(OC)cc2)CC1	Kir21 inh -5.22
Cc1ccc(NC(=O)C(C)c2cccc(C(=O)c3ccccc3)c2)cc1O (stereo not drawn)	KCNQ1 inh 8
CCN(C(=O)CSc1nc2ccccc2c(=O)n1-c1ccccc1F)C1CCS(=O)(=O)C1 (stereo not drawn)	KCNK3 inh -10.5 (no result: KCNK9 inh, Kir21 inh, KCNQ1 inh, KCNQ1 pot, hERG rescue)
CC(C)OCCCNC(=O)CN1C(=O)/C(=C/c2ccccc2)Sc2ccccc21	none
CC(C)OC(=O)c1cc(NC(=S)Nc2ccc([N+](=O)[O-])cc2)cc(C(=O)OC(C)C)c1	KCNQ1 inh 10
COC(=O)c1ccc(CN(c2ccc(C(=O)O)c(O)c2)S(=O)(=O)c2ccc(Cl)c([N+](=O)[O-])c2)cc1	KCNQ1 inh 7
NC(=NCCc1ccccc1)c1cccc([N+](=O)[O-])c1	KCNQ1 inh 7
O=C(N/N=C/c1cccnc1)c1cc(-c2ccccc2)nc2ccccc12	none
Clc1ccccc1COc1ccccc1-c1nnco1	none
O=C(Nc1nccs1)c1ccc(COc2ccccc2Br)o1	KCNK9 inh -7.1
C[C@@H]1CC=C[C@H]2[C@H]1C(=O)N(Cc1ccccc1)[C@H]2c1ccc(F)c(Br)c1	KCNK9 inh -19, KCNQ1 inh 10 (no result: KCNK3 inh)
N#C/C(=C\c1ccc(-c2ccc([N+](=O)[O-])cc2)o1)C(=O)Nc1nc(-c2cccs2)cs1	none
Cn1cc(Br)c(C(=O)NC2CCCCCC2)n1	none
Cc1ccc(S(=O)(=O)Nc2cccnc2Oc2ccc(Cl)cc2)cc1	Kir21 inh -5
CN(CC(=O)NCCCc1ccccc1)Cc1ccc(Br)cc1	none
COc1ccc(C(CC(=O)c2ccc(C)cc2)Nc2ccc([N+](=O)[O-])cc2)cc1 (stereo not drawn)	KCNQ1 inh 6
COc1ccc(-c2nn(-c3ccccc3)cc2/C=C/C(=O)NCCCn2ccnc2)cc1OC	KCNQ1 inh 7
COc1ccccc1N1C(=O)C2C(C(=O)c3ccccc3)=NN(c3ccccc3)C2C1=O (stereo not drawn)	KCNQ1 inh 6
C=CCN(CC=C)S(=O)(=O)c1ccc(NC(=S)NC(=O)C2CC2)cc1	none
O=C(CC(c1ccccc1)c1ccccc1)Nc1ncn[nH]1	KCNQ1 pot 24
C=CCn1c(=S)[nH]c2scc(-c3cccs3)c2c1=O	KCNQ1 pot 53, hERG rescue 41.0
CCOC(=O)N1CCN(CC(O)COCCC23CC4CC(CC(C4)C2)C3)CC1 (stereo not drawn)	none
S=c1[nH]nc(-c2ccccc2Cl)n1Cc1ccccc1	none
Cc1cccc2nc(-c3cccnc3)c(Nc3ccccc3)n12	none
Cc1noc(C)c1/C=N/Nc1ccccn1	hERG rescue 6.4
CCOc1ncccc1C(=O)OC(C)C(=O)Nc1ccc(Cl)cn1 (stereo not drawn)	none (no result: KCNK9 inh, Kir21 inh, KCNQ1 inh, KCNQ1 pot, hERG rescue)
COc1ccc(Nc2nc(N)nc(C(F)(F)F)n2)c(OC)c1	none
COc1ccc(NC(=S)Nc2ccc(C)c(Cl)c2)cc1OC	none
Cc1ccc(S(=O)(=O)CCC(=O)Nc2sccc2C(N)=O)cc1	none (no result: KCNK9 inh, Kir21 inh, KCNQ1 inh, KCNQ1 pot, hERG rescue)
CCCCc1nc(Cl)c(C#N)c2c1CSC(C)(C)C2	none
CCC(CC)c1nc(C#N)c(NC(C)c2ccccc2)o1 (stereo not drawn)	Kir21 inh -6.1

Assay outcomes from PubChem BioAssay.
